High-throughput results from PubChem BioAssay.
LMPTP block – blocks human LMPTP phosphatase; P24666; recombinant LMPTP-A, OMFP fluorogenic substrate, fluorescence intensity; inhibition, % at 20 µM; 360,000 tested, 0.22% active; AID 651560;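 active = compounds that cut the enzyme signal by at least half of the control window in the single-dose screen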
Target sequence (P24666 whole entry, looked up): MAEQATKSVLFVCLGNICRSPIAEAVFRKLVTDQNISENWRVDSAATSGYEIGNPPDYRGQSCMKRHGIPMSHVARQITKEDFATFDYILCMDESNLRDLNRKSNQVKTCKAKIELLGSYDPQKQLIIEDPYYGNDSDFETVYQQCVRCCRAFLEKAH
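Assay system: LMPTP-A phosphatase enzyme | Input: 0.625 nM enzyme | Also added: Fluorogenic phosphatase substrate OMFP at 400 µM final | Compound dosing: One test concentration per compound, 20 µM, with 3% DMSO overall | Schedule: 50 min enzyme reaction at room temperature, protected from light | Signal: Fluorescence intensity | Benchmarks: no-enzyme and uninhibited controls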
DNMT1 block – DNMT1 (human) enzyme inhibition | P26358 | DNMT1 molecular beacon, Hinp1I cleavage, fluorescence | inhibition (reported as % activation of signal), % at 10 µM | 360,000 tested, 0.83% active; in the data active = inhibition above about 50%
SUMO1 PPI mod – alters human SUMO1 binding to SIM partners; SUMO1 binding to a labelled peptide, TR-FRET, 1 h; inhibition, % at 20 µM; 360,000 tested, 0.33% active; in the data active = inhibition above about 37%
Target sequence (P63165 whole entry, looked up): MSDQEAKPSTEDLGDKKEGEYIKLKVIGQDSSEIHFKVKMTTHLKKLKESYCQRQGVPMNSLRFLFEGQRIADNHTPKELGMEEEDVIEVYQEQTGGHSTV
STEP block – inhibitors of human striatal-enriched phosphatase STEP; 360,000 tested, 0.25% active; P54829; recombinant STEP, OMFP fluorogenic substrate, fluorescence; AID 588621; inhibition, % at 20 µM;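 active = inhibition at 20 µM, scaled per plate between control wells, above about 37%, limit read from the data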
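material = STEP tyrosine phosphatase | reagent = fluorogenic phosphatase substrate OMFP at 25 µM final | doses = single compound dose of 20 µM, 1% DMSO final | schedule = 20 min reaction, room temperature, in the dark | measured by = fluorescence, 480/540 nm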
Scp1 inh – blocks human Scp-1 phosphatase activity; Q9GZU7; Recombinant Scp1, phosphopeptide, malachite green phosphate absorbance; inhibition, % at 20 µM; 340,000 tested, 0.88% active;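 active = inhibition above about 50% at 20 µM, limit read from the data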
Target sequence (Q9GZU7 76-261 limits assumed): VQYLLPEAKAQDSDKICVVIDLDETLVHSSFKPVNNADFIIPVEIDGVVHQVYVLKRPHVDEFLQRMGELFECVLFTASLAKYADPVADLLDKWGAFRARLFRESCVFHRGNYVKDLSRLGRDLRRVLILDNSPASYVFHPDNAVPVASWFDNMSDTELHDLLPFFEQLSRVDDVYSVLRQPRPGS
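Test system: SCP-1 catalytic domain; Buffer or medium: Acidic Tris acetate buffer with magnesium and detergent; Also added: Phosphorylated 17-residue peptide substrate; Compound: single 20 µM dose, 1% DMSO; Schedule: enzyme reaction 45 min at room temperature, colour 5 min, stabilisation 30 min; Signal: Phosphate-binding colour reagent, absorbance read at 630 nm.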
Scp-1 conf – confirmation of human Scp-1 phosphatase inhibitors; shares compounds with Scp1 inh; recombinant SCP-1 catalytic domain, phosphate release, malachite green absorbance; inhibition, % at 20 µM; 2,500 tested, 61% active
Scp-1 MG ctr – colorimetric interference in Scp-1 counter-screen | apparent inhibition (interference), % at 20 µM | 2,500 tested, under 10 active | Colorimetric interference counterscreen, malachite green absorbance 630 nm | shares compounds with Scp1 inh | AID 540313;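 note: compounds added after enzyme reaction finished so only phosphate colour detection is probed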
Scp-1 Tm shift – Scp-1 (human) binding by thermal shift | AID 540329 | shares compounds with Scp1 inh | 1,500 tested, 25% active | Recombinant SCP1, Sypro Orange thermal shift Tm | thermal shift relative to vanadate control, % at 40 µM;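 active = substances whose mean melting-temperature shift, as a percentage of the reference inhibitor's shift, reaches about 5.3%, limit read from the data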
DNMT1 interf DR – shows spectral interference in the DNMT1 beacon assay; molecular beacon fluorescence, spectral interference counter-screen; IC50, µM; shares compounds with DNMT1 block; 200 tested, under 10 active; call rule not given here
DNMT1 confirm – confirmation of human DNMT1 inhibitors. shares compounds with DNMT1 block. DNMT1 molecular beacon HinP1I cleavage, fluorescence. inhibition, % at 10 µM. 2,300 tested, 8% active. AID 602385;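 active = average inhibition of at least 30% in the single-concentration confirmation test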
Beacon interf – shows spectral interference in the DNMT1 beacon assay. shares compounds with DNMT1 block. DNMT1 molecular beacon spectral interference counterscreen, fluorescence 485/520. activation (fluorescence interference), % at 10 µM. 2,300 tested, 1% active. AID 602387;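 active = activation of at least 30% at 10 µM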;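 note: DNMT1 catalytic domain with a HinP1I cleavage step and a FAM/dabcyl DNA beacon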
Each line names hits and unclear results; the compound was inactive in the other large screens (follow-up assays come after a bar, where shown). Sampled rows, rich in hits. Any-hit rate of the full collection: about 1.7%.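 Rule for the calls, unless noted: active = inhibition of at least 30% at 20 µM; inactive = the rest.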

CCN(CC)c1ccc(NC(=O)CCS(=O)(=O)c2ccc(Br)cc2)c(C)c1	DNMT1 block 97, Scp1 inh 82 | Scp-1 conf 49 | Scp-1 MG ctr inactive | Scp-1 Tm shift inactive | DNMT1 interf DR inactive | DNMT1 confirm 42 | Beacon interf inactive
COc1cc(NC(=O)COC(=O)c2ccc(S(=O)(=O)N3CC(C)CC(C)C3)cc2)c(C)cc1[N+](=O)[O-] (stereo not drawn)	DNMT1 block 55.8, Scp1 inh 66.9 | Scp-1 conf 34.8 | Scp-1 MG ctr inactive | Scp-1 Tm shift inactive | DNMT1 confirm inactive | Beacon interf inactive
Cc1ccc(S(=O)(=O)Cc2ccc(C(=O)N3CCc4ccccc4C3)o2)cc1	DNMT1 block 81, Scp1 inh 76 | Scp-1 conf 54 | Scp-1 MG ctr inactive | Scp-1 Tm shift inactive | DNMT1 confirm inactive | Beacon interf inactive
O=C(O)C1CC(c2ccc(F)cc2)=NO1 (stereo not drawn)	DNMT1 block 86, Scp1 inh 52 | Scp-1 conf 34 | Scp-1 MG ctr inactive | Scp-1 Tm shift inactive | DNMT1 confirm inactive | Beacon interf inactive
NC(=N\N=Cc1ccco1)/C(N)=N/N=Cc1ccco1	DNMT1 block 55, Scp1 inh 62 | Scp-1 conf 39 | Scp-1 MG ctr inactive | Scp-1 Tm shift inactive | DNMT1 confirm inactive | Beacon interf inactive
O=C(O)CSc1nc2sc3c(c2c(=O)n1Cc1ccccc1)CCCCC3	none
CN(C)S(=O)(=O)c1ccc(NC(=O)C2CC(=O)N(Cc3ccccc3Cl)C2)cc1 (stereo not drawn)	none
CC(C)c1nc2c(c(=O)n(C)c(=O)n2C)n1C	none
O=C(COC(=O)/C=C/c1ccco1)Nc1ncc(C(F)(F)F)cc1Cl	DNMT1 block 71, Scp1 inh 76 | Scp-1 conf 56 | Scp-1 MG ctr inactive | Scp-1 Tm shift 6.1 | DNMT1 confirm inactive | Beacon interf inactive
COc1ccc(C(=O)Nc2ccccc2C(=O)Nc2ccncc2)cc1	none
CC(C)(C)Cc1nnc(NC(=O)Cc2cccs2)s1	DNMT1 block 55.9, Scp1 inh 57.7 | Scp-1 conf 62.9 | Scp-1 MG ctr inactive | Scp-1 Tm shift 7.2 | DNMT1 confirm inactive | Beacon interf inactive
O=C(CCC1CCCN(C(=O)c2ccoc2)C1)NCc1ccccc1F (stereo not drawn)	none
COC(=O)[C@@]12CCCCN1[C@H](c1ccc(SC3CCCCC3)c(OC)c1)[C@@H]1C(=O)N(C)C(=O)[C@@H]12	none
Cc1cc(C=O)c(C)n1-c1ccc(Cl)c(C(=O)O)c1	DNMT1 block 88, STEP block 66, Scp1 inh 74 | Scp-1 conf 76 | Scp-1 MG ctr inactive | Scp-1 Tm shift 6.2 | DNMT1 confirm inactive | Beacon interf inactive
Cc1cc(Br)ccc1SCC(=O)OCC(=O)NCc1ccco1	DNMT1 block 82, Scp1 inh 75 | Scp-1 conf 61 | Scp-1 MG ctr inactive | Scp-1 Tm shift inactive | DNMT1 confirm inactive | Beacon interf inactive
O=C(NCc1cccc(CNC(=O)C(=O)NCc2ccco2)c1)C(=O)NCc1ccco1	LMPTP block 55.9, DNMT1 block 91.1, Scp1 inh 91.5 | Scp-1 conf 64.8 | Scp-1 MG ctr inactive | Scp-1 Tm shift inactive | DNMT1 confirm inactive | Beacon interf inactive
O=C(COc1ccccc1[N+](=O)[O-])NCCCN1CCCC1=O	none
CCN(CC)c1ccc(/C=N/NC(=O)c2ccc([N+](=O)[O-])cc2)cc1	none
CCOC(=O)C1=C(O)/C(=C\c2ccc(CNC(=O)C(=O)Nc3ccccc3)o2)N=C1C	DNMT1 block 101.3, Scp1 inh 97.0 | Scp-1 conf 61.7 | Scp-1 MG ctr inactive | Scp-1 Tm shift 6.2 | DNMT1 confirm inactive | Beacon interf inactive
CN(C)C(CNC(=O)c1cc(-c2ccco2)nc2ccccc12)c1ccccc1 (stereo not drawn)	DNMT1 block 86, Scp1 inh 70 | Scp-1 conf 55 | Scp-1 MG ctr inactive | Scp-1 Tm shift 13 | DNMT1 interf DR inactive | DNMT1 confirm 46 | Beacon interf inactive
CN1C(=O)/C(=C\c2ccco2)N=C1c1ccc(Cl)cc1Cl	none
O=C(NC1CCC(O)CC1)c1cc(-c2ccco2)nc2ccccc12 (stereo not drawn)	DNMT1 block 57, Scp1 inh 51 | Scp-1 conf 57 | Scp-1 MG ctr inactive | Scp-1 Tm shift inactive | DNMT1 confirm inactive | Beacon interf inactive
COc1cc(/C=C/C(=O)NCc2nc3ccccc3[nH]2)cc(OC)c1OC	none
N=C1/C(=C\c2ccc(Br)o2)C(=O)N=C2SC(CC(=O)N3CCCCC3)=NN12	DNMT1 block 93.9, SUMO1 PPI mod 46.3, Scp1 inh 79.7 | Scp-1 conf 47.6 | Scp-1 MG ctr inactive | Scp-1 Tm shift 12.3 | DNMT1 confirm inactive | Beacon interf inactive
COc1ccc(-c2nnc(NC(=O)c3cccs3)s2)c(OC)c1	DNMT1 block 80, Scp1 inh 96 | Scp-1 conf 67 | Scp-1 MG ctr inactive | Scp-1 Tm shift inactive | DNMT1 confirm inactive | Beacon interf inactive
Cc1ccc(NC(=O)CN(C)C(=O)c2cccc(-n3cccc3)c2)cc1	DNMT1 block 100, SUMO1 PPI mod 48, Scp1 inh 91 | Scp-1 conf 72 | Scp-1 MG ctr inactive | Scp-1 Tm shift inactive | DNMT1 interf DR inactive | DNMT1 confirm 34 | Beacon interf inactive
COCc1cc(C)n(CC(=O)N/N=C/c2ccc(-c3ccc(Cl)c(C(=O)O)c3)o2)c(=O)c1C#N	DNMT1 block 57.6, Scp1 inh 66.3 | Scp-1 conf 63.2 | Scp-1 MG ctr inactive | Scp-1 Tm shift inactive | DNMT1 confirm inactive | Beacon interf inactive
C=CCN(CC=C)Cc1cc(=O)oc2ccc3ccccc3c12	none (no result: Scp1 inh)
O=C1N/C(=C/c2cccs2)C(=O)N1Cc1ccc(Br)cc1	none
CCOC(=O)C1=C(COC(=O)/C=C/c2ccco2)NC(=O)NC1C (stereo not drawn)	DNMT1 block 72, Scp1 inh 66 | Scp-1 conf 55 | Scp-1 MG ctr inactive | Scp-1 Tm shift inactive | DNMT1 confirm inactive | Beacon interf inactive
